The record followed here is ChEMBL document CHEMBL1126924, “R2 C-terminal peptide inhibition of mammalian and yeast ribonucleotide reductase” (J Med Chem, 1993).

In test [1] the target is Ribonucleoside-diphosphate reductase RR1 (Homo sapiens) (UniProt P23921+Q7LG56+P31350). The test is described as follows: Relative inhibitory potency against mammalian ribonucleotide reductase. It is filed as protein-complex assay.
Test [2] concerns the target T1, Ribonucleoside-diphosphate reductase RR1 (Homo sapiens, UniProt P23921+P31350+Q7LG56).
T1 sequence (P23921 whole entry): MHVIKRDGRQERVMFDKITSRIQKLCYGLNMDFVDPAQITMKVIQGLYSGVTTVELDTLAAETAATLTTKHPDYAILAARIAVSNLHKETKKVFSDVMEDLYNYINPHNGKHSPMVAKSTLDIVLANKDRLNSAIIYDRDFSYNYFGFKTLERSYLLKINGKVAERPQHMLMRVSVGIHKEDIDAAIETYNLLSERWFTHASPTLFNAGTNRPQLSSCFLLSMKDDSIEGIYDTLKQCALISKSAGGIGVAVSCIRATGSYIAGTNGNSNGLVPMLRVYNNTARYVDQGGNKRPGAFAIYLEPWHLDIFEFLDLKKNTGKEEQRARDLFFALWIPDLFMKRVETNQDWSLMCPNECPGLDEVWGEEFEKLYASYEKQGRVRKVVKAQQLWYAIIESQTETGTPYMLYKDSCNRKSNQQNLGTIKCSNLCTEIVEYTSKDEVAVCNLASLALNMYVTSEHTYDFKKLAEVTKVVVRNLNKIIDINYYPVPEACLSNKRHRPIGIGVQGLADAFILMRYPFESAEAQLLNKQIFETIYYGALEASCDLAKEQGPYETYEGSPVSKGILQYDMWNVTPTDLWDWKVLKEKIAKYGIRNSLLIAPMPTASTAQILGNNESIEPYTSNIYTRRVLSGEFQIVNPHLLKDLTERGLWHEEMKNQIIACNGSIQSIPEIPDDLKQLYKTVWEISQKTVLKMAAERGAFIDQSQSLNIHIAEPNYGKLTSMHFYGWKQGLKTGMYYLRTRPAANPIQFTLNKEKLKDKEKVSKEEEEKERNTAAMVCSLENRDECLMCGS
T1 sequence (Q7LG56 whole entry): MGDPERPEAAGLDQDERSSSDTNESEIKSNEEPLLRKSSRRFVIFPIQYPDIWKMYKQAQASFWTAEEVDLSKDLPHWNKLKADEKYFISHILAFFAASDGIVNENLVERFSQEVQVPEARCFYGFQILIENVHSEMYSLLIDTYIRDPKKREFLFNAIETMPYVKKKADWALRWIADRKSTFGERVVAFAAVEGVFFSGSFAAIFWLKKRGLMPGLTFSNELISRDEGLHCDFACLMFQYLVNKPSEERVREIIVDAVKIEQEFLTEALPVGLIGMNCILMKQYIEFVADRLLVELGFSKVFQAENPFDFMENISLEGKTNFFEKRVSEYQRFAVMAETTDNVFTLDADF
T1 sequence (P31350 whole entry): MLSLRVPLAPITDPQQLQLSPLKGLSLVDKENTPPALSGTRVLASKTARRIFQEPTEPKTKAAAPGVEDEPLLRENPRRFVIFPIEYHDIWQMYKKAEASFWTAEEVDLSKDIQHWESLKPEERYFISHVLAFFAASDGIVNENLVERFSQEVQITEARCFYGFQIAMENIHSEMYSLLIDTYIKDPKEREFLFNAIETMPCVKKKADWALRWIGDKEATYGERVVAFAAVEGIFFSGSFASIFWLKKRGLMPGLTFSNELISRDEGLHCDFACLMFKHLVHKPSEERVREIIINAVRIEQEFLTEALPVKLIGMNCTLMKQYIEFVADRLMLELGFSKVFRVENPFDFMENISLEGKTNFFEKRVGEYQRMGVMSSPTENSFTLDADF
The test is described as follows: Inhibition of mammalian ribonucleotide reductase. Type of test: protein-complex assay. The essentials:
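Calf thymus R1 (1 μg) with cloned mouse R2 (2 μg) expressed in E. coli from pET-M2. CDP reduction was run at 35 °C with DTT as reductant. [³H]dCDP was separated on aminophenylboronate and counted by scintillation.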

Square brackets hold non-standard residues; d marks the D form. Peptide text beside a SMILES is read from it. aThr = C[C@H](O)[C@H](N)C(=O)O

In turn, `CC(=O)N[C@@H](CC(N)=O)C(=O)N[C@@H](CO)C(=O)N[C@@H](Cc1ccccc1)C(=O)N[C@H](C(=O)N[C@@H](CC(C)C)C(=O)N[C@@H](CC(=O)O)C(=O)N[C@@H](C)C(=O)N[C@@H](CC(=O)O)C(=O)N[C@@H](Cc1ccccc1)C(=O)O)[C@H](C)O` returned an RI in test [1] of 100%.

`CC(=O)N[C@@H](CO)C(=O)N[C@@H](Cc1ccccc1)C(=O)N[C@H](C(=O)N[C@@H](CC(C)C)C(=O)N[C@@H](CC(=O)O)C(=O)N[C@@H](C)C(=O)N[C@@H](CC(=O)O)C(=O)N[C@@H](Cc1ccccc1)C(=O)O)[C@H](C)O` gave an RI in test [1] of 100%.

In test [1], `CC(=O)N[C@@H](Cc1ccccc1)C(=O)N[C@H](C(=O)N[C@@H](CC(C)C)C(=O)N[C@@H](C)C(=O)N[C@@H](C)C(=O)N[C@@H](CC(=O)O)C(=O)N[C@@H](Cc1ccccc1)C(=O)O)[C@H](C)O` gave an RI of 2.9%.

In test [1], Ac-FLDADF-OH registered an RI of 2.5%.

On to `CC(=O)N[C@@H](Cc1ccccc1)C(=O)N[C@H](C(=O)N[C@@H](Cc1ccccc1)C(=O)N[C@@H](CC(=O)O)C(=O)N[C@@H](C)C(=O)N[C@@H](CC(=O)O)C(=O)N[C@@H](Cc1ccccc1)C(=O)O)[C@H](C)O`, for which the RI in test [1] turned out to be 18%.

Regarding `CC(=O)N[C@@H](Cc1ccccc1)C(=O)N[C@H](C(=O)N[C@@H](CC(C)C)C(=O)N[C@@H](CC(=O)O)C(=O)N[C@@H](C)C(=O)N[C@@H](CC(=O)O)C(=O)N[C@@H](CC(C)C)C(=O)O)[C@H](C)O` (Ac-F[aThr]LDADL-OH), in test [1], the RI is less than 3%.

Molecule `CC(=O)N[C@@H](Cc1ccccc1)C(=O)N[C@H](C(=O)N[C@@H](CC(C)C)C(=O)N[C@@H](CC(=O)O)C(=O)N[C@@H](CC(=O)O)C(=O)N[C@@H](Cc1ccccc1)C(=O)O)[C@H](C)O` displayed an RI in test [1] of 3%.

Regarding H-FTLDADF-OH, the IC50 in test [2] was more than 400 µM.

In turn, `CC(=O)N[C@@H](Cc1ccc(N)cc1)C(=O)N[C@H](C(=O)N[C@@H](CC(C)C)C(=O)N[C@@H](CC(=O)O)C(=O)N[C@@H](C)C(=O)N[C@@H](CC(=O)O)C(=O)N[C@@H](Cc1ccccc1)C(=O)O)[C@H](C)O` displayed an RI in test [1] of 10%.

In turn, `CC(=O)N[C@@H](Cc1ccccc1)C(=O)N[C@H](C(=O)N[C@@H](CC(C)C)C(=O)N[C@@H](CC(=O)O)C(=O)NCC(=O)N[C@@H](CC(=O)O)C(=O)N[C@@H](Cc1ccccc1)C(=O)O)[C@H](C)O` showed an RI in test [1] of 9%.

`CC(=O)N[C@@H](Cc1ccccc1)C(=O)N[C@H](C(=O)N[C@@H](CC(C)C)C(=O)N[C@@H](CC(=O)O)C(=O)N[C@@H](C)C(=O)N[C@@H](CC(=O)O)C(=O)N[C@@H](Cc1ccccc1)C(=O)O)[C@H](C)O` (Ac-F[aThr]LDADF-OH): the RI in test [1] turned out to be 100%.

In test [1], `CC(=O)N[C@@H](Cc1ccccc1)C(=O)N[C@H](C(=O)N[C@@H](CC(C)C)C(=O)N[C@@H](CC(=O)O)C(=O)N[C@@H](C)C(=O)N[C@@H](CC(N)=O)C(=O)N[C@@H](Cc1ccccc1)C(=O)O)[C@H](C)O` returned an RI of 23%.

For the molecule `CC(=O)N[C@@H](CC(C)C)C(=O)N[C@H](C(=O)N[C@@H](CC(C)C)C(=O)N[C@@H](CC(=O)O)C(=O)N[C@@H](C)C(=O)N[C@@H](CC(=O)O)C(=O)N[C@@H](Cc1ccccc1)C(=O)O)[C@H](C)O` (Ac-L[aThr]LDADF-OH), the RI in test [1] was less than 3%.

Take Ac-LDADF-OH: the RI in test [1] is less than 3%. Further, the IC50 in test [2] is more than 400 µM.

Molecule `CC(=O)N[C@@H](Cc1ccccc1)C(=O)N[C@H](C(=O)N[C@@H](CC(C)C)C(=O)N[C@@H](CC(=O)O)C(=O)N[C@@H](Cc1ccccc1)C(=O)O)[C@H](C)O` gave an RI in test [1] of 2.5%.

`CC(=O)N[C@@H](Cc1ccc(N=[N+]=[N-])cc1)C(=O)N[C@H](C(=O)N[C@@H](CC(C)C)C(=O)N[C@@H](CC(=O)O)C(=O)N[C@@H](C)C(=O)N[C@@H](CC(=O)O)C(=O)N[C@@H](Cc1ccccc1)C(=O)O)[C@H](C)O` displayed an RI in test [1] of 10%.

Molecule `CC(=O)N[C@@H](Cc1ccccc1)C(=O)N[C@H](C(=O)N[C@@H](CC(C)C)C(=O)N[C@@H](CC(=O)O)C(=O)N[C@@H](C)C(=O)N[C@@H](CC(=O)O)C(=O)N[C@@H](Cc1ccccc1)C(=O)N[C@@H](C)C(=O)N[C@@H](C)C(=O)O)[C@H](C)O` (Ac-F[aThr]LDADFAA-OH) registered an RI in test [1] of 2.1%.

The molecule `CC(=O)N[C@H](C(=O)N[C@@H](CC(C)C)C(=O)N[C@@H](CC(=O)O)C(=O)N[C@@H](C)C(=O)N[C@@H](CC(=O)O)C(=O)N[C@@H](Cc1ccccc1)C(=O)O)[C@@H](C)O` came in with an IC50 in test [2] of more than 400 µM.

Regarding `CC(C)C[C@H](NC(=O)[C@@H](NC(=O)[C@H](Cc1ccccc1)NC(=O)[C@@H](N)CO)[C@H](C)O)C(=O)N[C@@H](CC(=O)O)C(=O)N[C@@H](C)C(=O)N[C@@H](CC(=O)O)C(=O)N[C@@H](Cc1ccccc1)C(=O)O`, the RI in test [1] is 25%.

In turn, `CC(=O)N[C@@H](Cc1ccccc1)C(=O)N[C@H](C(=O)N[C@@H](CC(C)C)C(=O)N[C@@H](CC(=O)O)C(=O)N[C@@H](C)C(=O)N[C@@H](CC(C)C)C(=O)N[C@@H](Cc1ccccc1)C(=O)O)[C@H](C)O` gave an RI in test [1] of 34%.

`CC(=O)N[C@@H](Cc1ccccc1)C(=O)N[C@H](C(=O)N[C@@H](C)C(=O)N[C@@H](CC(=O)O)C(=O)N[C@@H](C)C(=O)N[C@@H](CC(=O)O)C(=O)N[C@@H](Cc1ccccc1)C(=O)O)[C@H](C)O` showed an RI in test [1] of 4.9%.

`CC(=O)N[C@H](C(=O)N[C@@H](CC(C)C)C(=O)N[C@@H](CC(=O)O)C(=O)N[C@@H](C)C(=O)N[C@@H](CC(=O)O)C(=O)N[C@@H](Cc1ccccc1)C(=O)O)[C@H](C)O`: the RI in test [1] was less than 3%.

`CC(=O)N[C@@H](Cc1ccccc1)C(=O)N[C@H](C(=O)N[C@@H](CC(C)C)C(=O)N[C@@H](CC(N)=O)C(=O)N[C@@H](C)C(=O)N[C@@H](CC(=O)O)C(=O)N[C@@H](Cc1ccccc1)C(=O)O)[C@H](C)O`: in test [1], the RI turned out to be 40%.

`CC(C)C[C@H](NC(=O)[C@@H](NC(=O)[C@@H](N)Cc1ccccc1)[C@H](C)O)C(=O)N[C@@H](CC(=O)O)C(=O)N[C@@H](C)C(=O)N[C@@H](CC(=O)O)C(=O)N[C@@H](Cc1ccccc1)C(=O)O` (H-F[aThr]LDADF-OH): the RI in test [1] is less than 3%.

For `CC(=O)N[C@@H](Cc1ccccc1)C(=O)N[C@H](C(=O)N[C@@H](CC(C)C)C(=O)N[C@@H](CC(=O)O)C(=O)N[C@@H](CC(C)C)C(=O)N[C@@H](CC(=O)O)C(=O)N[C@@H](Cc1ccccc1)C(=O)O)[C@H](C)O`, the RI in test [1] was determined as 35%.

In turn, `CC(=O)N[C@@H](Cc1ccccc1)C(=O)N[C@H](C(=O)N[C@H](C(=O)N[C@@H](CC(=O)O)C(=O)N[C@@H](C)C(=O)N[C@@H](CC(=O)O)C(=O)N[C@@H](Cc1ccccc1)C(=O)O)C(C)C)[C@H](C)O` had an RI in test [1] of 35%.

On to Ac-LTLDADF-OH, for which the IC50 in test [2] is more than 400 µM.

The molecule `CC(=O)N[C@@H](Cc1ccccc1)C(=O)N[C@H](C(=O)N[C@@H](CC(C)C)C(=O)N[C@@H](CC(=O)O)C(=O)N[C@@H](C)C(=O)N[C@@H](C)C(=O)N[C@@H](Cc1ccccc1)C(=O)O)[C@H](C)O` showed an RI in test [1] of 28%.

The molecule `CC(=O)N[C@@H](Cc1ccccc1)C(=O)N[C@H](C(=O)N[C@@H](CC(C)C)C(=O)N[C@@H](CC(=O)O)C(=O)N[C@@H](C)C(=O)N[C@@H](CCC(=O)O)C(=O)N[C@@H](Cc1ccccc1)C(=O)O)[C@H](C)O` returned an RI in test [1] of 1.7%.

For Ac-FTLDADL-OH, in test [2], the IC50 is more than 400 µM.

As a reminder, the IC50 is the concentration needed to halve the response being measured.
